Screens: PubChem, Johns Hopkins Ion Channel Center
TRPC6 inhibitor = blocks the mouse TRPC6 cation channel. HEK293-TRPC6, membrane potential dye, ACh-evoked depolarization; hits give low values. B-score at 10 µM. actives 1.1% (n = 310,000);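 active = B-score under library mean minus 3 SD, initial fluorescence not abnormally high, positive integrated signal ratio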;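 also: B-score derived from integrated fluorescence ratio over the kinetic read; more negative B-score means stronger inhibition of depolarization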
TRPC6 activator = activates the mouse TRPC6 cation channel; Q61143; HEK293-TRPC6 membrane potential dye fluorescence; hits give high values; B-score at 10 µM; actives 0.13% (n = 310,000); AID 2550;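 active = B-score of the integrated fluorescence ratio above library mean plus 3 SD, and starting fluorescence ratio within library mean plus 5 SD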;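 also: higher score means more depolarization so channel activation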
TRPC4 PAM = allosteric potentiators of mouse TRPC4 channel. AID 2227. actives 0.42% (n = 310,000). HEK293 TRPC4beta/mu-opioid, DAMGO EC20, Fluo-4 Ca2+ flux; hits give high values. B-score at 10 µM. Q9QUQ5;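 active = B-score of calcium response area above 5 SD of library B-scores, with initial fluorescence ratio within 5 SD of library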;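 also: B-score of integrated fluorescence ratio over time as area under calcium response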
Target sequence (Q9QUQ5 whole entry, looked up): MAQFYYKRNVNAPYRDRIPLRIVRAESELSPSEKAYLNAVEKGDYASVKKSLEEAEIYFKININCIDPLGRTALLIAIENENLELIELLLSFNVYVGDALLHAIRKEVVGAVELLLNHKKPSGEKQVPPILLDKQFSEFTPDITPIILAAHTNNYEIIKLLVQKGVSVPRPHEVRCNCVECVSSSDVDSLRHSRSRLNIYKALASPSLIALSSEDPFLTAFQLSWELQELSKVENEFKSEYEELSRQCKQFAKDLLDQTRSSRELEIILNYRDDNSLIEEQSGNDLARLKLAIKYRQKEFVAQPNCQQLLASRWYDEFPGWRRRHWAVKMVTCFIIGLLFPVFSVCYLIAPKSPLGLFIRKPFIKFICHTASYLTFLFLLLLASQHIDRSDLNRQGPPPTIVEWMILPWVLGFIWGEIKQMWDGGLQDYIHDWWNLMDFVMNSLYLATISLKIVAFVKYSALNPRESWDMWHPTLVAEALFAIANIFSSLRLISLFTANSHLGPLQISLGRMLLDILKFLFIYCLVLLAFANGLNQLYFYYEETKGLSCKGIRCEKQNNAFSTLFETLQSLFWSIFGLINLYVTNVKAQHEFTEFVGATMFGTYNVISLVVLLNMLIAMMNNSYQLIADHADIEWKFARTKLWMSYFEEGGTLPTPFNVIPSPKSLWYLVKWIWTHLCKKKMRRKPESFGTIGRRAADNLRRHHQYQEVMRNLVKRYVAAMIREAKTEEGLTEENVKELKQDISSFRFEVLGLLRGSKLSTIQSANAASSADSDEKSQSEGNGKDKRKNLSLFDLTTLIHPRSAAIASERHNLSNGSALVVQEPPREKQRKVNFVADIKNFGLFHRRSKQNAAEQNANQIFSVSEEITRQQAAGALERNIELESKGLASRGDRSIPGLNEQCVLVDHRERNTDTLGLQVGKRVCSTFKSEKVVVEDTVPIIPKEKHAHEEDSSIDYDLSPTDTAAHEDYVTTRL
TRPC4 inh = TRPC4 (mouse) channel inhibition. HEK293 TRPC4beta/mu-opioid, DAMGO-evoked Fluo4 calcium flux; hits give low values. B-score at 10 µM. actives 0.39% (n = 300,000). AID 2247;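 active = B-score over 3 SD under the library average, no early fluorescence shift, positive overall ratio signal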
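Assay system: TRPC4beta/mu-opioid receptor HEK293 cell line; compound dosing: single concentration per test compound; detection: Fluo4 Ca2+ flux fluorescence; evaluation: per-well B score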
TRPC4 agonist = TRPC4 (mouse) channel activation. AID 2237. actives 0.49% (n = 310,000). HEK293 TRPC4beta/mu-opioid, Fluo4 calcium fluorescence; hits give high values. Q9QUQ5. B-score at 10 µM;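 active = B-score above 5 SD of library B-scores, and initial fluorescence ratio not above library mean plus 5 SD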;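 also: positive B-score marks a calcium rise read as TRPC4 activation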
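Technique: kinetic Fluo4 calcium fluorescence; Test system: TRPC4beta and mu-opioid receptor HEK293 stable cells; Measure: B-scored integrated calcium fluorescence ratio; Benchmarks: low control buffer alone, high control maximal DAMGO; Schedule: 45 min room-temperature Fluo4 loading, 110 s read.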
TRPC4 sel inh 2 = second check of whether TRPC6 inhibitors also affect mouse TRPC4; HEK293 TRPC4/MOR, membrane potential dye fluorescence; channel activated by saturating DAMGO dose; inhibition, % at 10 µM; shares compounds with TRPC6 inhibitor; actives 42% (n = 920);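 active = compounds whose fluorescence signal differed from control wells by over 3 SD, either direction, in both duplicate plates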
TRPC4 spec = mouse TRPC4 off-target activity of TRPC6 inhibitors; activity change, negative = inhibition, % at 10 µM; shares compounds with TRPC6 inhibitor; HEK293 TRPC4/mu-opioid, membrane potential fluorescence; actives 61% (n = 920);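 active = rise or fall in signal beyond 3 SD of buffer-only wells in both replicate plates, either sign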;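 also: integrated kinetic ratio of fluorescence range over baseline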
HEK293 MPD ctr 2-1 = parental HEK293 nonspecific activity of TRPC6 inhibitors, second screen. shares compounds with TRPC6 inhibitor. actives 31% (n = 920). parental HEK293 membrane potential dye fluorescence; maximal acetylcholine challenge after compound addition. signal change vs control, % at 10 µM;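 active = membrane potential signal moving either way by over 3 SD of the maximum-effect control, in both duplicate plates, meaning non-specific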
HEK293 MPD ctr-1 = checks TRPC6 inhibitor effects in parental HEK293 cells. actives 60% (n = 920). membrane potential signal change, % at 10 µM. parental HEK293 membrane potential dye fluorescence. shares compounds with TRPC6 inhibitor;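 active = membrane potential signal shifting up or down by more than 3 SD of buffer-only wells, on both duplicate plates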
HEK293 MPD ctr-2 = checks TRPC6 modulator effects in parental HEK293 cells; shares compounds with TRPC6 inhibitor; actives 51% (n = 2,400); membrane potential dye fluorescence; membrane potential signal change, % at 10 µM;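 active = membrane potential signal moves up or down beyond 5 SD from buffer-only wells, on both duplicate plates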
HEK293 MPD ctr 2-2 = second check of TRPC6 modulator effects in parental HEK293 cells. actives 14% (n = 2,400). AID 488926. shares compounds with TRPC6 inhibitor. inhibition, % at 10 µM. membrane potential dye fluorescence; after compound, maximal acetylcholine stimulation;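 active = membrane potential signal drops by more than 5 SD from the mean control signal, in both duplicate plates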;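 also: plate controls were acetylcholine ECmax control wells for no effect and buffer only wells for full effect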
TRPC4 ctr mod = selectivity of TRPC6 modulators against mouse TRPC4; shares compounds with TRPC6 inhibitor; HEK293 TRPC4/mu-opioid, membrane potential fluorescence; percent change from control (negative = decrease, positive = increase), % at 10 µM; actives 69% (n = 2,400);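 active = membrane potential signal moved up or down beyond 5 SD of buffer control wells, in both duplicate plates, actives on both sides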;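 also: plate controls were assay buffer wells for no effect and DAMGO maximal-effect wells for full effect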
TRPC4/MOR inh 2 = second check of whether TRPC6 modulators also affect mouse TRPC4 | shares compounds with TRPC6 inhibitor | HEK293 TRPC4/mu-opioid, membrane potential dye fluorescence; stimulated with maximal-effect DAMGO | inhibition, % at 10 µM | actives 55% (n = 2,400);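 active = drop in membrane potential signal beyond 5 SD of the control wells in both duplicate plates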;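 also: TRPC4 counter screen for TRPC6 hits run under conditions tuned for TRPC6 not TRPC4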
TRPC6 block conf = mouse TRPC6 inhibitor confirmation; inhibition, % at 10 µM; shares compounds with TRPC6 inhibitor; actives 43% (n = 3,300); HEK293-TRPC6, membrane potential dye, ACh-evoked depolarization;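 active = fluorescence ratio falls more than 5 SD below the full-stimulation control mean, in both duplicate runs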;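 also: integrated fluorescence ratio of peak minus minimum over baseline after agonist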
TRPC6 act confirm = mouse TRPC6 activator confirmation; shares compounds with TRPC6 inhibitor; activation, % at 10 µM; actives 11% (n = 2,800); HEK293-TRPC6 membrane potential dye fluorescence, FDSS;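 active = ratio signal rise beyond 5 SD above unstimulated control wells' mean, seen in both duplicate runs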;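 also: plate controls were buffer EC0 wells for no effect and acetylcholine ECmax response for full effect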
* = called active by the depositor; i = inactive; nt = not tested or not shown. This is a sample that favours compounds with a hit; in the whole collection about 2.3% have one here.

SMILES	TRPC6 inhibitor	TRPC6 activator	TRPC4 PAM	TRPC4 inh	TRPC4 agonist	HEK293 MPD ctr-2	HEK293 MPD ctr 2-2	TRPC4 ctr mod	TRPC4/MOR inh 2	TRPC6 block conf	TRPC6 act confirm	others
N#Cc1nc(/C=C/c2ccccc2)oc1NCCCN1CCOCC1	-7.1*	i	i	i	i	nt	nt	nt	nt	i	i	TRPC4 sel inh 2=i;TRPC4 spec=i;HEK293 MPD ctr 2-1=i;HEK293 MPD ctr-1=i
N=c1n(CCN2CCCC2)c2ccccc2n1CC(O)c1ccc(Cl)c(Cl)c1 (stereo unspecified)	-5.8*	i	i	i	i	i	i	i	47%*	52%*	i
Nc1nc(N2CCN(C/C=C/c3ccccc3)CC2)nc2ccccc12	-6.7*	i	i	i	i	nt	nt	nt	nt	88%*	i	TRPC4 sel inh 2=18%*;TRPC4 spec=-21%*;HEK293 MPD ctr 2-1=i;HEK293 MPD ctr-1=i
Cc1cccc(-c2sc(Nc3ccccc3)n[n+]2-c2ccc(F)cc2)c1	i	i	i	i	i	nt	nt	nt	nt	nt	nt
CN1C(=O)/C(=C\c2ccc(N(C)C)cc2)OC1=S	i	19*	i	i	i	322%*	i	74%*	i	i	123%*
COc1cc(/C=N/NC(=O)c2ccc(CN3c4cccc5cccc(c45)S3(=O)=O)cc2)cc(OC)c1O	i	i	i	i	i	nt	nt	nt	nt	nt	nt
COc1ccc(C2=CSC3=NCCN23)cc1Br	-5.2*	i	i	i	i	i	i	i	36%*	i	i
O=C(CNc1ccc(Oc2ccccc2)cc1)N1CCOCC1	-5.7*	i	i	i	i	i	i	i	i	i	i
O=C(Nc1ccc2nccnc2c1)c1cnccn1	-5.8*	i	i	i	i	-272%*	i	-48%*	42%*	49%*	i
CCN(CC)CC(=O)N1c2ccccc2Sc2ccc(Cl)cc21	-8.2*	i	i	i	i	nt	nt	nt	nt	i	nt	TRPC4 sel inh 2=i;TRPC4 spec=6.0%*;HEK293 MPD ctr 2-1=i;HEK293 MPD ctr-1=7.4%*
Cc1cc(C)c2nc(C)cc(Nc3ccc(C(=O)N(C)C)cc3)c2c1	-5.4*	i	i	i	i	-114%*	i	-22%*	i	i	i
O=C(NCc1ccccc1)c1noc2c1CCCCC2	i	i	i	i	i	nt	nt	nt	nt	nt	nt
CN1CCCC1CCNc1ccc2oc3ccccc3c(=O)c2c1 (stereo unspecified)	-5.6*	i	i	i	i	178%*	i	14%*	44%*	44%*	nt
CCOc1ccc(-n2nc3c(Cl)nnc(C)c3c2C)cc1	-6.7*	i	i	i	i	i	i	i	i	i	i
CCOC(=O)N1CCN(S(=O)(=O)c2cc(Br)cnc2N)CC1	-7.2*	i	i	i	i	nt	nt	nt	nt	i	i	TRPC4 sel inh 2=i;TRPC4 spec=i;HEK293 MPD ctr 2-1=i;HEK293 MPD ctr-1=i
Cc1cc2oc(=O)cc(CN3CCOCC3)c2cc1C(C)C	i	i	i	i	i	nt	nt	nt	nt	nt	nt
CCOC(=O)C1=C(C)N(C)C(=O)NC1c1cc2c(cc1Br)OCO2 (stereo unspecified)	i	i	i	i	i	nt	nt	nt	nt	nt	nt
COc1ccc(/C(C)=N/Nc2ccc(F)cc2F)c(O)c1	i	i	i	i	i	nt	nt	nt	nt	nt	nt
O=C(OCc1nnc(-c2ccccc2)o1)c1ccc2c(c1)OCCO2	-5.8*	i	i	i	i	i	i	12%*	i	i	nt
NC(=O)CC(NC(=O)Cc1ccc(Cl)cc1)c1ccc(NCC2CC2)c([N+](=O)[O-])c1 (stereo unspecified)	i	i	i	i	i	nt	nt	nt	nt	nt	nt
COc1ccc(-c2c[n+](CC(=O)OC3CC(C)CCC3C(C)C)c3n2CCC3)cc1 (stereo unspecified)	-6.1*	i	i	i	i	162%*	i	28%*	i	55%*	nt
O=c1c2[nH]c3cccc(Cl)c3c2ncn1Cc1ccncc1	i	i	i	i	i	nt	nt	nt	nt	nt	nt
N#CC1=C(N)S[C@@H](C(=O)c2ccc(F)cc2)[C@@H]1c1cccs1	-6.5*	i	i	i	i	i	i	i	i	i	i
CCCc1cc(C(=O)Nc2cc(OC)c(Cl)cc2OC)no1	i	i	i	i	i	nt	nt	nt	nt	nt	nt
O=C(Nc1cc([N+](=O)[O-])ccc1F)c1ccc2c(c1)OCCO2	i	i	i	i	i	nt	nt	nt	nt	nt	nt
CN(C)S(=O)(=O)c1cccc(NC(=S)NCCc2ccccn2)c1	i	i	i	i	i	nt	nt	nt	nt	nt	nt
CC(C)CN(C(=O)COC(=O)c1ccc(-c2ccccc2)cc1)C1CCS(=O)(=O)C1 (stereo unspecified)	i	i	i	i	i	nt	nt	nt	nt	nt	nt
CCCn1c(=O)c2sccc2n2c(CCCC(=O)NCc3ccco3)nnc12	i	i	i	i	i	nt	nt	nt	nt	nt	nt
